Reference: ChEMBL document CHEMBL4673214, “Synthesis and antibacterial bioactivities of cationic deacetyl linezolid amphiphiles” (Eur J Med Chem, 2018)
Converted amounts (≈) assume the structure as drawn. The source made the active and inactive calls. The calls are words filed in the database; no cut-off is given here.

Legend:
Cell membrane [1] = experiment: Induction of inner membrane permeabilization in Staphylococcus aureus ATCC 29213 at 20 ug/ml measured for 12 mins by propidium iodide staining based fluorescence microscopic analysis; settings: dose 20.0 µg/ml
In short: (§1)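 Mid-log bacteria were washed and resuspended at ~10^8 CFU/mL and preincubated with propidium iodide (10 µM stock) for 30 min (S. aureus) or 40 min (E. coli). Fluorescence (ex 535/em 617 nm) was read on a plate for an 8 min baseline, then every 2 min for 12 min after compound at 20 µg/mL final. Water served as control.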

Enterobacteriaceae [2] = experiment: Antibacterial activity against NDM1 producing carbapenem-resistant Enterobacteriaceae clinical isolate 5 assessed as reduction in bacterial growth incubated for 16 to 20 hrs by CLSI-based broth microdilution method; format: functional; settings: time 16-20 hrs
In short: (§2)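 Clinical isolates tested by broth microdilution in cation-adjusted Mueller-Hinton broth. Cultures grown 4-6 h (~10^8 CFU/mL) were diluted to ~10^6 CFU/mL and mixed 1:1 with compound serial dilutions made from 256 down to 0.5 µg/mL (pre-mixing). Plates held at 37 °C for 16-20 h, then read for growth. Each concentration run in duplicate, whole experiment at least twice.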

Enterococcus faecalis = experiment: Antibacterial activity against Enterococcus faecalis ATCC 29212 assessed as reduction in bacterial growth incubated 16 to 20 hrs by CLSI-based broth microdilution method; format: functional; settings: time 16-20 hrs
In short: (§3)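 Broth microdilution following CLSI, in cation-adjusted Mueller-Hinton broth. Inoculum from a 4-6 h culture (~10^8 CFU/mL), diluted to ~10^6 CFU/mL. Water stocks were serially diluted in MHB (256 to 0.5 µg/mL) and mixed 1:1 with the inoculum. Plates ran 16-20 h at 37 °C. MIC was read visually. Each concentration was tested in duplicate, and the experiment was repeated at least twice.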

Staphylococcus aureus = experiment: Bactericidal activity against early exponential phase of Staphylococcus aureus ATCC 29213 at 4X MIC measured after 6 hrs by time-kill kinetic assay; format: functional, organism-based
In short: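 S. aureus ATCC 29213 overnight culture diluted 1:10,000 in MHB and shaken at 225 rpm, 37 °C for 2 h to early exponential phase. Exposed to compound at 4× MIC in tubes, 37 °C, 225 rpm. Samples spun down, resuspended in PBS, plated as ten-fold dilutions on MHA overnight at 37 °C, and CFU/mL counted. Biological replicates.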

Klebsiella pneumoniae [3] = experiment: Antibacterial activity against carbapenem-resistant Klebsiella pneumoniae clinical isolate 7 assessed as reduction in bacterial growth incubated for 16 to 20 hrs by CLSI-based broth microdilution method; format: functional; settings: time 16-20 hrs; in short: as §2
Klebsiella pneumoniae [4] = experiment: Antibacterial activity against carbapenem-resistant Klebsiella pneumoniae clinical isolate 8 assessed as reduction in bacterial growth incubated for 16 to 20 hrs by CLSI-based broth microdilution method; format: functional; settings: time 16-20 hrs; in short: as §2
Enterobacteriaceae [5] = experiment: Antibacterial activity against NDM1 producing carbapenem-resistant Enterobacteriaceae clinical isolate 4 assessed as reduction in bacterial growth incubated for 16 to 20 hrs by CLSI-based broth microdilution method; format: functional; settings: time 16-20 hrs; in short: as §2
Enterobacteriaceae [6] = experiment: Antibacterial activity against NDM1 producing carbapenem-resistant Enterobacteriaceae clinical isolate 7 assessed as reduction in bacterial growth incubated for 16 to 20 hrs by CLSI-based broth microdilution method; format: functional; settings: time 16-20 hrs; in short: as §2
Enterobacteriaceae [7] = experiment: Antibacterial activity against NDM1 producing carbapenem-resistant Enterobacteriaceae clinical isolate 10 assessed as reduction in bacterial growth incubated for 16 to 20 hrs by CLSI-based broth microdilution method; format: functional; settings: time 16-20 hrs; in short: as §2
Klebsiella pneumoniae [8] = experiment: Antibacterial activity against carbapenem-resistant Klebsiella pneumoniae clinical isolate 2 assessed as reduction in bacterial growth incubated for 16 to 20 hrs by CLSI-based broth microdilution method; format: functional; settings: time 16-20 hrs; in short: as §2
Enterobacteriaceae [9] = experiment: Antibacterial activity against NDM1 producing carbapenem-resistant Enterobacteriaceae clinical isolate 1 assessed as reduction in bacterial growth incubated for 16 to 20 hrs by CLSI-based broth microdilution method; format: functional; settings: time 16-20 hrs; in short: as §2
Cell membrane [10] = experiment: Induction of inner membrane permeabilization in Escherichia coli ATCC 25922 at 20 ug/ml measured for 12 mins by propidium iodide staining based fluorescence microscopic analysis; settings: dose 20.0 µg/ml; in short: as §1
Enterobacteriaceae [11] = experiment: Antibacterial activity against NDM1 producing carbapenem-resistant Enterobacteriaceae clinical isolate 6 assessed as reduction in bacterial growth incubated for 16 to 20 hrs by CLSI-based broth microdilution method; format: functional; settings: time 16-20 hrs; in short: as §2
Klebsiella pneumoniae [12] = experiment: Antibacterial activity against carbapenem-resistant Klebsiella pneumoniae clinical isolate 6 assessed as reduction in bacterial growth incubated for 16 to 20 hrs by CLSI-based broth microdilution method; format: functional; settings: time 16-20 hrs; in short: as §2
Klebsiella pneumoniae [13] = experiment: Antibacterial activity against carbapenem-resistant Klebsiella pneumoniae clinical isolate 3 assessed as reduction in bacterial growth incubated for 16 to 20 hrs by CLSI-based broth microdilution method; format: functional; settings: time 16-20 hrs; in short: as §2
Klebsiella pneumoniae [14] = experiment: Antibacterial activity against carbapenem-resistant Klebsiella pneumoniae clinical isolate 10 assessed as reduction in bacterial growth incubated for 16 to 20 hrs by CLSI-based broth microdilution method; format: functional; settings: time 16-20 hrs; in short: as §2
Klebsiella pneumoniae [15] = experiment: Antibacterial activity against carbapenem-resistant Klebsiella pneumoniae clinical isolate 1 assessed as reduction in bacterial growth incubated for 16 to 20 hrs by CLSI-based broth microdilution method; format: functional; settings: time 16-20 hrs; in short: as §2
Enterobacteriaceae [16] = experiment: Antibacterial activity against NDM1 producing carbapenem-resistant Enterobacteriaceae clinical isolate 8 assessed as reduction in bacterial growth incubated for 16 to 20 hrs by CLSI-based broth microdilution method; format: functional; settings: time 16-20 hrs; in short: as §2
Enterobacteriaceae [17] = experiment: Antibacterial activity against NDM1 producing carbapenem-resistant Enterobacteriaceae clinical isolate 2 assessed as reduction in bacterial growth incubated for 16 to 20 hrs by CLSI-based broth microdilution method; format: functional; settings: time 16-20 hrs; in short: as §2
Klebsiella pneumoniae [18] = experiment: Antibacterial activity against carbapenem-resistant Klebsiella pneumoniae clinical isolate 5 assessed as reduction in bacterial growth incubated for 16 to 20 hrs by CLSI-based broth microdilution method; format: functional; settings: time 16-20 hrs; in short: as §2
Klebsiella pneumoniae [19] = experiment: Antibacterial activity against carbapenem-resistant Klebsiella pneumoniae clinical isolate 4 assessed as reduction in bacterial growth incubated for 16 to 20 hrs by CLSI-based broth microdilution method; format: functional; settings: time 16-20 hrs; in short: as §2
Cell membrane [20] = experiment: Induction of cytoplasmic membrane depolarization in Staphylococcus aureus ATCC 29213 at 20 ug/ml measured for 12 mins by DiSC35 dye-based fluorescence assay; format: subcellular; settings: dose 20.0 µg/ml
In short: (§4)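 Mid-log bacteria were washed and resuspended at ~10^8 CFU/mL: S. aureus in PBS, E. coli in 5 mM HEPES/5 mM glucose/100 mM KCl (1:1:1). Cells were loaded with diSC35 (10 µM stock) for 30 min (S. aureus) or 40 min (E. coli, plus EDTA). Fluorescence (ex 622/em 670 nm) was read for an 8 min baseline, then every 2 min for 12 min after compound at 20 µg/mL final. Water served as control.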

Escherichia coli = experiment: Antibacterial activity against Escherichia coli ATCC 25922 assessed as reduction in bacterial growth incubated 16 to 20 hrs by CLSI-based broth microdilution method; format: functional; settings: time 16-20 hrs; in short: as §3
Klebsiella pneumoniae [21] = experiment: Antibacterial activity against carbapenem-resistant Klebsiella pneumoniae clinical isolate 9 assessed as reduction in bacterial growth incubated for 16 to 20 hrs by CLSI-based broth microdilution method; format: functional; settings: time 16-20 hrs; in short: as §2
Salmonella enterica = experiment: Antibacterial activity against Salmonella enterica ATCC 8387 assessed as reduction in bacterial growth incubated for 16 to 20 hrs by CLSI-based broth microdilution method; format: functional; settings: time 16-20 hrs; in short: as §3
Cell membrane [22] = experiment: Induction of outer membrane permeabilization in Escherichia coli ATCC 25922 at 20 ug/ml measured for 12 mins by NPN dye based fluorescence assay; settings: dose 20.0 µg/ml
In short: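 Mid-log E. coli in HEPES/glucose/KCl at ~10^8 CFU/mL was preincubated 40 min with N-phenylnaphthylamine (10 µM stock). Fluorescence (ex 350/em 420 nm) was read for an 8 min baseline, then every 2 min for 12 min after compound at 20 µg/mL final. Water served as control.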

Enterobacteriaceae [23] = experiment: Antibacterial activity against NDM1 producing carbapenem-resistant Enterobacteriaceae clinical isolate 9 assessed as reduction in bacterial growth incubated for 16 to 20 hrs by CLSI-based broth microdilution method; format: functional; settings: time 16-20 hrs; in short: as §2
Enterobacteriaceae [24] = experiment: Antibacterial activity against NDM1 producing carbapenem-resistant Enterobacteriaceae clinical isolate 3 assessed as reduction in bacterial growth incubated for 16 to 20 hrs by CLSI-based broth microdilution method; format: functional; settings: time 16-20 hrs; in short: as §2
Cell membrane [25] = experiment: Induction of cytoplasmic membrane depolarization in Escherichia coli ATCC 25922 at 20 ug/ml measured for 12 mins by DiSC35 dye-based fluorescence assay; format: subcellular; settings: dose 20.0 µg/ml; in short: as §4

CN[C@H](CC(C)C)C(=O)N[C@H]1C(=O)N[C@@H](CC(N)=O)C(=O)N[C@H]2C(=O)N[C@H]3C(=O)N[C@H](C(=O)N[C@H](C(=O)O)c4cc(O)cc(O)c4-c4cc3ccc4O)[C@H](O)c3ccc(c(Cl)c3)Oc3cc2cc(c3O[C@@H]2O[C@H](CO)[C@@H](O)[C@H](O)[C@H]2O[C@H]2C[C@](C)(N)[C@H](O)[C@H](C)O2)Oc2ccc(cc2Cl)[C@H]1O [VANCOMYCIN]
Activity (Cell membrane [1]): inactive | MIC (Enterobacteriaceae [2]): 64 µg/mL (≈ 44.2 µM) | MIC (Enterococcus faecalis): 2 µg/mL (≈ 1.38 µM) | Activity (Staphylococcus aureus): inactive | MIC (Klebsiella pneumoniae [3]): > 64 µg/mL | MIC (Klebsiella pneumoniae [4]): > 64 µg/mL | MIC (Enterobacteriaceae [5]): > 64 µg/mL | MIC (Enterobacteriaceae [6]): 64 µg/mL (≈ 44.2 µM) | MIC (Enterobacteriaceae [7]): > 64 µg/mL | MIC (Klebsiella pneumoniae [8]): > 64 µg/mL | MIC (Enterobacteriaceae [9]): > 64 µg/mL | Activity (Cell membrane [10]): inactive | MIC (Enterobacteriaceae [11]): 64 µg/mL (≈ 44.2 µM) | MIC (Klebsiella pneumoniae [12]): > 64 µg/mL | MIC (Klebsiella pneumoniae [13]): > 64 µg/mL | MIC (Klebsiella pneumoniae [14]): > 64 µg/mL | MIC (Klebsiella pneumoniae [15]): > 64 µg/mL | MIC (Enterobacteriaceae [16]): 64 µg/mL (≈ 44.2 µM) | MIC (Enterobacteriaceae [17]): > 64 µg/mL | MIC (Klebsiella pneumoniae [18]): 64 µg/mL (≈ 44.2 µM) | MIC (Klebsiella pneumoniae [19]): 64 µg/mL (≈ 44.2 µM) | Activity (Cell membrane [20]): inactive | MIC (Escherichia coli): 64 µg/mL (≈ 44.2 µM) | MIC (Klebsiella pneumoniae [21]): 64 µg/mL (≈ 44.2 µM) | MIC (Salmonella enterica): 32 µg/mL (≈ 22.1 µM) | Activity (Cell membrane [22]): inactive | MIC (Enterobacteriaceae [23]): 64 µg/mL (≈ 44.2 µM) | MIC (Enterobacteriaceae [24]): > 64 µg/mL | Activity (Cell membrane [25]): inactive
